Source: paper PMC3240686 (Journal of medicinal chemistry, 2011)
Blank lines part the entries; values can stand above or below the compound they belong to.

Experiments:
[1] = system: carrageenan-induced thermal hyperalgesia; assay: Carrageenan-induced thermal hyperalgesia; format: in vivo; details: rats; for antihyperalgesic effect and its duration: oral 100 mg/kg, n=2, time post-carrageenan; for activity at inhibiting hyperalgesia: carrageenan model; for block of development of carrageenan-induced hyperalgesia, i.p.: i.p. injection 10 mg/kg; for block of development of carrageenan-induced hyperalgesia, i.p. / block of carrageenan-induced hyperalgesia, oral: 30 min before carrageenan, n=3
Summary of the method: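 Under light CO2 (80%)/O2 (20%) anaesthesia, rats received subplantar 1% carrageenan in saline (vehicle: saline) into the right hindpaw. For prophylactic dosing, drug or vehicle was given by gavage or i.p. 30 min before carrageenan. Heat hyperalgesia was measured by the Hargreaves plantar test, with an infrared stimulus from below and a 20 s cut-off. The read-out was change in paw-withdrawal latency (s).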

[2] = Relative lipophilicity by reversed phase HPLC retention factors; format: physicochemical; details: relative to parent compound 7, isocratic conditions
[3] = Cyclic voltammetry in CH2Cl2; format: physicochemical
[4] = Observed acute toxicity in the carrageenan hyperalgesia studies; format: in vivo, rats
[5] = system: mechano-allodynia after CCI of the sciatic nerve; assay: Chronic constriction injury; format: in vivo; details: mice
[6] = octanol-water, slow stir method
[7] = dose 300 mg/kg, 2 h time point, n=6

- relative lipophilicity by RPHPLC retention factor [2]: progressively more lipophilic
Compound: Mn(III)-5,15-bis(4-isobutyryloxymethyl)phenyl-TCHP [Compound 16c]
- antihyperalgesic effect and its duration [1]: potent anti-hyperalgesic action out to the 5 hour time point

- reversible (presumably porphyrin-based) oxidation potential ([3]; cyclic voltammetry in CH2Cl2): 0.89 V. vs. ferrocene
- Mn(II/III) couple ([3]; cyclic voltammetry in CH2Cl2, chemically reversible): −0.79 V vs. ferrocene
Compound: Mn(III)-5,15-di-phenyl-TCHP Chloride [Compound 10]
- activity at inhibiting hyperalgesia [1]: active at inhibiting hyperalgesia

- relative lipophilicity by RPHPLC retention factor [2]: progressively more lipophilic
Compound: Mn(III)-5,15-bis(4-propionyloxymethyl)phenyl-TCHP [Compound 16b]
- antihyperalgesic effect and its duration [1]: strong antihyperalgesic effect out to 3 hours with a decline in this effect occurring in the 4–5 hour time period

Compound: CC(=O)Oc1ccccc1C(=O)O [aspirin, reference compound]
- % inhibition of hyperalgesia [1, 7]: 50±6%

Compound: CC(C)Cc1ccc(C(C)C(=O)O)cc1 (centres unmarked) [ibuprofen, reference compound]
- % inhibition of hyperalgesia [1, 7]: 99±5%

Compound: CC[n+]1ccccc1-c1c2nc(c(-c3cccc[n+]3CC)c3ccc([n-]3)c(-c3cccc[n+]3CC)c3nc(c(-c4cccc[n+]4CC)c4ccc1[n-]4)C=C3)C=C2.[Mn+3] [Mn(III)-TE-2-PyP^5+, Mn(III) meso-tetrakis[(N-ethyl)pyridinium-2-yl]porphyrin (5+), reference compound]
- block of development of carrageenan-induced hyperalgesia, i.p. [1]: blocked the development of carrageenan-induced hyperalgesia
- block of carrageenan-induced hyperalgesia, oral ([1]; oral gavage 100 mg/kg): only 7 is able to block hyperalgesia when given orally
- mortality ([4]; i.p., 3 fold higher dose than the one required to block hyperalgesia): 100%

Compound: Mn(III)-5,15-bis(4-hydroxymethyl)phenyl-TCHP [Compound 15]
- antihyperalgesic effect and its duration [1]: excellent potency out to the 5 hour time point
- relative lipophilicity by RPHPLC retention factor [2]: substantially less lipophilic than parent compound 7

Compound: Mn(III)-5,15-bis(4-acetoxymethyl)phenyl-TCHP [Compound 16a]
- antihyperalgesic effect and its duration [1]: strong antihyperalgesic effect out to 2 hours post-carrageenan but the effect was lost at 3 hours
- relative lipophilicity by RPHPLC retention factor [2]: progressively more lipophilic

Compound: CC(=O)Nc1ccc(O)cc1 [acetaminophen, reference compound]
- % inhibition of hyperalgesia [1, 7]: 20±4%

Compound: Mn(III)-TCHP Chloride [Compound 7]
- reversal of established hyperalgesia: pain at 1 h after dosing ([1]; 100 mg/kg oral gavage at 3 h post carrageenan, 4 hour time point): pain was substantially reduced
- block of development of carrageenan-induced hyperalgesia, i.p. [1]: blocked the development of carrageenan-induced hyperalgesia
- block of carrageenan-induced hyperalgesia, oral ([1]; oral gavage 100 mg/kg): able to block hyperalgesia when given orally
- % inhibition of hyperalgesia ([1]; oral gavage 100 mg/kg, for 2 h): ~100%
- inhibitory effect at late time ([1]; oral gavage 100 mg/kg, out to 5 h): substantial inhibitory effect maintained out to 5 h
- effect on withdrawal responses of contralateral paws ([5]; oral 10–100 mg/kg): no effect
- reversal of neuropathic pain (mechano-allodynia) ([5]; oral 10–100 mg/kg at time of peak mechano-allodynia, n=4): rapid, dose-dependent and near-to-maximal reversal of neuropathic pain within 1h post-dosing
- 95% CI of ED50 ([5]; oral, at time of peak reversal, n=4): 15.64 to 51.67 mg/kg/day
- ED50, reversal of mechano-allodynia ([5]; oral, day 7 after CCI, at time of peak reversal, n=4): 28 mg/kg
- acute toxicity ([4]; doses at least 6–8 fold higher than the one needed to block hyperalgesia): no observable acute toxicities
- LogP [6]: 3.77

Compound: Mn(III)-5, 10, 15, 25-tetrakis-phenyl-TCHP Chloride [Compound 12]
- activity at inhibiting hyperalgesia [1]: active at inhibiting hyperalgesia
